A selection: hits, their analogues and other compounds. The true share with any hit is near 3.4%.
CHRM1 agonist – human M1 muscarinic receptor agonism. AID 588814. activation, % at 3 µM. CHO-K1 hM1, Fluo-8 calcium fluorescence, agonist mode; 0% DMSO, 100% acetylcholine EC100. 0.33% of 360,000 active;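 active means activation above the run's mean compound activation plus 3 SD, cut at about 16% in these data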;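 further: peak over basal fluorescence ratio within a 140 s kinetic read after compound addition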
M1 antag – blocks human M1 muscarinic receptor. AID 588852. 1.3% of 360,000 active. inhibition, % at 3 µM. CHO-K1 hM1, Fluo-8 calcium fluorescence, ACh EC80 antagonist;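 active means percent inhibition above its own plate's cutoff, namely the mean of that plate's compound wells plus 3 SD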;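 further: peak over basal fluorescence ratio during 140 s after agonist addition; 0% = ACh EC80 plus DMSO and 100% = DMSO alone without agonist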
TAAR1 antag – antagonists of human TAAR1 | Q96RJ0 | CHO RD-HGA16 TAAR1, Fluo-8 calcium fluorescence, antagonist | inhibition, % at 3 µM | 1.5% of 360,000 active;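 active means inhibition above a per-plate cutoff, the mean inhibition of test compounds on that plate plus 3 SD, cut at about 49% in these data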;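 further: 0% = DMSO plus EC80 beta-PEA response and 100% = DMSO alone without agonist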
Target sequence (Q96RJ0 whole entry, looked up): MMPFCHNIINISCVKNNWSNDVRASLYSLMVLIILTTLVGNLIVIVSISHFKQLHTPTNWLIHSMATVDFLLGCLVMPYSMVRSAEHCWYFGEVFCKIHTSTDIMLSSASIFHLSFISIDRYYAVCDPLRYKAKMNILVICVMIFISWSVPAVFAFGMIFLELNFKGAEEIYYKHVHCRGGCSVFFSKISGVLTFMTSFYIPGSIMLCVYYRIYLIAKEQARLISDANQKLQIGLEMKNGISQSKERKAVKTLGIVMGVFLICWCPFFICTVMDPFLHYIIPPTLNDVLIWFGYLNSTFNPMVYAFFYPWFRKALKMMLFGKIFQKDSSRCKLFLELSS
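Test system: hTAAR1-expressing CHO RD-HGA16 cells, Gα16-coupled; Probe or stimulus: EC80 β-phenethylamine stimulus; Compound dosing: single nominal final test compound concentration of 3 µM; Timing: 140 s kinetic read after compound, 140 s after agonist; Signal: Fluo-8 calcium-sensitive fluorescence; Measure: % inhibition of agonist calcium response; Controls: DMSO and EC80 PEA controls.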
M1 PAM – positive allosteric modulators of human M1 muscarinic receptor. P11229. CHO-K1 hM1, Fluo-8 calcium fluorescence, ACh EC20; 0% = ACh EC20, 100% = maximal ACh. activation, % at 3 µM. 0.088% of 360,000 active. AID 588819; in the data active means activation above about 19%, passing the limit was not always enough
TAAR1 agonist – human TAAR1 agonism | 0.99% of 360,000 active | AID 624467 | CHO RD-HGA16 TAAR1, Fluo-8 calcium fluorescence; vehicle wells 0%, saturating PEA agonist 100% | activation, % at 3 µM;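 active means activation above the mean activation of all test compounds in the run plus 3 SD, cut at about 38% in these data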
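Assay system – CHO-derived RD-HGA16 cells with stable Gα16 and human TAAR1 · Compound dosing – one-point dosing at 3 µM (nominal) · Incubation – 17-24 h seeding, 75 min 37 °C dye, 30 min RT · Measured by – kinetic Fluo-8 calcium fluorescence · Control set – DMSO vehicle as 0%, PEA at EC100 as 100% · Repeats – single well for each compound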
The depositor's hits bear a star; . = not tested or not shown.

SMILES | CHRM1 agonist | M1 antag | TAAR1 antag | M1 PAM | TAAR1 agonist
O=C(CN1CCOCC1)N1c2ccccc2Sc2ccc(Cl)cc21 | -8 | 20 | -1 | -17 | 0
O=C(Nc1ccc(Cl)c(Cl)c1)N1N=CCC1c1ccccc1 (stereo unspecified) | -10 | -5 | 0 | -3 | -1
CCN(CC(=O)Nc1c(F)cccc1F)C(=O)Cc1csc(-c2ccc(OC)c(OC)c2)n1 | -4 | -9 | -3 | 8 | 0
Cc1cc(Cl)ccc1N=c1ssnc1Cl | 6 | 10 | 29 | -2 | 42*
CCCCNC(=O)C1C(c2ccc(OC)cc2)=Nc2ccccc2N1C(=O)c1cccnc1 (stereo unspecified) | . | . | -14 | . | 0
O=C(NCc1cccnc1)c1cc([N+](=O)[O-])ccc1N1CCOCC1 | 20* | -1 | -9 | 0 | 0
O=C(c1ccc(CS(=O)(=O)c2ccc(Br)cc2)o1)N1CCN(c2ccc(F)cc2)CC1 | -1 | -4 | 52* | 2 | 3
Fc1ccc(OCCCCCn2ccnc2)cc1 | 36* | -8 | -14 | -4 | 2
CCC(CC)c1nnc(NC(=O)Cc2ccccc2[N+](=O)[O-])s1 | 1 | -8 | -9 | 2 | 49*
c1ccc(CN2CCN(C(c3ccccc3)c3nnnn3Cc3ccccc3)CC2)cc1 (stereo unspecified) | -8 | -19 | -3 | -3 | 5
CCCCc1c(-c2ccccc2OC)ncn1Cc1ccc(OC)c(Cl)c1 | . | . | -6 | . | 6
CCOC(=O)c1ccc(-c2ccc(N3C(c4cccc(OC)c4)=Cc4ccc(F)cc4C3CC(C)=O)cc2)cc1F (stereo unspecified) | . | . | -14 | . | 1
Cc1ccc(NC(=O)C2CCCN(S(=O)(=O)c3cccc4cccnc34)C2)cc1 (stereo unspecified) | 0 | -4 | -16 | -5 | 5
COc1cc2c3c(c1)c(N=NC(N)=S)c(O)n3C(C)(C)C=C2C | -3 | 33* | -6 | 17 | -3
Cc1noc(C)c1COc1ccc(C(=O)Nc2cccnc2)cc1 | -8 | 71* | -10 | -26 | 1
COc1ccc(N(C)S(=O)(=O)c2cccc(C(=O)OCC(=O)NCc3ccccc3OC)c2)cc1 | 1 | 25* | 57* | -13 | 11
O=C(CCC(=O)N1CCOCC1)NCCc1ccccc1 | -5 | 6 | 63* | -4 | 39*
COc1ccc(N2CCN(C(=O)COC(=O)c3oc4ccccc4c3C)CC2)cc1 | -1 | 7 | 51* | -4 | 26
COc1ccccc1N1CCN(C(=O)C2CCN(S(=O)(=O)c3ccc4c(c3)CC(C)N4C(C)=O)CC2)CC1 (stereo unspecified) | 2 | 2 | 24 | -6 | 10
C[C@H](CO)N1C[C@H](C)[C@H](CN(C)C(=O)C2CCCCC2)OCc2cnnn2CCCC1=O | . | . | -4 | . | 4
COc1ccccc1NS(=O)(=O)c1cccc(NC(=O)c2[nH]c(C)c(C(C)=O)c2C)c1 | 1 | 3 | 43 | -8 | 14
O=C(CCCNC(=O)c1ccc(Cl)cc1)Nc1ncccc1O | 10 | -17 | -24 | 26* | 1
Cc1nonc1C1CCCN1C(=O)c1cc(COc2ccc(F)cc2F)on1 (stereo unspecified) | -5 | -4 | -22 | 2 | 0
C=CCC[C@H](Cc1ccc(F)cc1)C(=O)OC[C@@H](Cc1c[nH]c2ccccc12)NC(=O)[C@H](CC=C)CC(=O)NCCO | -3 | 6 | 51* | -2 | 14
Cc1ccc(Cc2cnc(NC(=O)c3ccco3)s2)cc1 | -1 | -22 | -1 | 6 | 2
SMILES | CHRM1 agonist | M1 antag | TAAR1 antag | M1 PAM | TAAR1 agonist
Cc1cc(C(=O)CSc2nc3ccccc3[nH]2)c(C)n1CC1CCCO1 (stereo unspecified) | 1 | 76* | 72* | -34 | 32
Cc1ccc(C(=O)OCC(=O)NCCc2ccc(F)cc2)cc1S(=O)(=O)N1CCOCC1 | -1 | -3 | 7 | 7 | 6
Cc1ccc(SCc2c(C(=O)N/N=C/c3cccs3)nnn2-c2nonc2N)cc1 | -2 | 18 | 62* | -6 | 8
CCNC(=O)c1cc2c(c(-c3cccc(-c4ccccc4F)c3)n1)[C@H](CCO)N(C(=O)CC)C2 | . | . | -12 | . | 2
[O-]/[N+](=C/c1ccccc1)c1ccccc1 | 8 | 6 | -15 | 14 | 2
CCOC(=O)C1CCCN(C(=O)CNC(=O)c2nn(-c3ccc(OC)c(Cl)c3)c(=O)c3ccccc23)C1 (stereo unspecified) | 18* | 22 | 51* | -14 | 38*
COc1ccc(-c2c(Sc3ccccc3)c3cc(-c4ccc5c(c4)OCO5)ccc3n2C)cc1 | . | . | -1 | . | 2
COc1ccc(CN(C)C(=O)CNC(=O)c2ccc3ccccc3c2)c(OC)c1 | -3 | -3 | -26 | 3 | -1
O=c1c2cc([N+](=O)[O-])ccc2nc2n1CCCC2 | -5 | 5 | -7 | 3 | -1
CC(C)(C)OC(=O)NCCc1nc(NC(=O)OCc2ccccc2)sc1C(=O)O | . | . | 4 | . | 2
F[B-](F)(F)COCc1ccccc1C#Cc1ccccc1 | . | . | -13 | . | 1
CN(C)c1ccc(CNC(=O)c2ccc(CNc3c(N4CCCCC4)c(=O)c3=O)cc2)cc1 | -7 | -12 | 3 | 27* | 2
CCC(=O)c1ccc(OCC(=O)OCC(=O)N2c3ccccc3NC(=O)C2(C)C)cc1 | 2 | -20 | 52* | 1 | 13
c1ccc(COCc2ccccc2)cc1 | . | . | -10 | . | 1
COc1cc(CCN(C(=O)c2cc3ccccc3[nH]2)C(C)c2nc3ccccc3[nH]2)cc(OC)c1 (stereo unspecified) | -9 | 13 | 65* | -7 | 2
C=CCN1C[C@H](COC(=O)c2ccc(C)c(C)c2)Oc2cccc(F)c2S1(=O)=O | . | . | 28 | . | 1
C=CCNC(=O)/C(C#N)=C/c1ccccc1OCc1ccc(C(=O)OC)cc1 | -8 | 0 | 49* | 0 | 5
CN(C)CCNC(=O)/C=N/O | 26* | 1 | -3 | -9 | 0
COc1cccc(CNC(=O)[C@H]2CCCN2C(=O)[C@H]2CCCN2C(=O)N2CCOCC2)c1 | . | . | 0 | . | 1
COc1ccccc1C(=O)N(CCC1CCCN1C)c1nc2ccccc2s1 (stereo unspecified) | -3 | 51* | -6 | -23 | 3
Cc1ccc(C2=NS(=O)(=O)N(C)C(C(=O)NCc3cccs3)=C2)cc1 | 1 | -8 | 27 | 0 | 9
C=CCn1c(C)c(C(C)=O)c(N2CCCC2)nc1=S | -6 | 98* | 8 | -20 | 3
CSc1ccc(Cn2c(C)c(C(=O)NCc3ccco3)sc2=O)cc1 | -7 | -7 | 9 | 3 | -1
